Reference: ChEMBL document CHEMBL4390639, “Design, Synthesis, and Biological Evaluation of Novel Allosteric Protein Disulfide Isomerase Inhibitors” (J Med Chem, 2019)
Calls of active or inactive are those of the source. The calls are words filed in the database; no cut-off is given here.

Columns and labels:
[1] = tested on: U-87 MG; experiment: Down regulation of AC010931.3 gene expression in human U87MG cells at 16 uM incubated for 4 hrs followed by bromouridine addition during last 30 mins of incubation by TRIzol-reagent based Bru-Seq analysis relative to control; format: functional, U-87MG ATCC
[2] = tested on: U-87 MG; experiment: Up regulation of KCNE4 gene expression in human U87MG cells at 16 uM incubated for 4 hrs followed by bromouridine addition during last 30 mins of incubation by TRIzol-reagent based Bru-Seq analysis relative to control; format: functional, U-87MG ATCC
How it was run: (§1)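 U87MG cells exposed to compound or DMSO vehicle for 4 h, with 2 mM bromouridine added for the final 30 min. Total RNA isolated with TRIzol; Bru-labelled nascent RNA captured on anti-BrdU antibody-conjugated magnetic beads and sequenced. Transcript abundance expressed as RPKM relative to DMSO. Experiment performed once.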

[3] = tested on: U-87 MG; experiment: Down regulation of PRLR gene expression in human U87MG cells at 16 uM incubated for 4 hrs followed by bromouridine addition during last 30 mins of incubation by TRIzol-reagent based Bru-Seq analysis relative to control; format: functional, U-87MG ATCC
How it was run: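 Bru-seq in U87MG cells treated at 16 μM for 4 h; 2 mM bromouridine present during the last 30 min. TRIzol total RNA, then anti-BrdU bead capture of labelled RNA and sequencing. Readout is RPKM traces versus DMSO control. Performed once.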

[4] = tested on: U-87 MG; experiment: Up regulation of HSPA1B gene expression in human U87MG cells at 16 uM incubated for 4 hrs followed by bromouridine addition during last 30 mins of incubation by TRIzol-reagent based Bru-Seq analysis relative to control; format: functional, U-87MG ATCC; how it was run: as §1
[5] = tested on: U-87 MG; experiment: Down regulation of GGT4P gene expression in human U87MG cells at 16 uM incubated for 4 hrs followed by bromouridine addition during last 30 mins of incubation by TRIzol-reagent based Bru-Seq analysis relative to control; format: functional, U-87MG ATCC
[6] = tested on: U-87 MG; experiment: Down regulation of CYP1B1 gene expression in human U87MG cells at 16 uM incubated for 4 hrs followed by bromouridine addition during last 30 mins of incubation by TRIzol-reagent based Bru-Seq analysis relative to control; format: functional, U-87MG ATCC
[7] = tested on: U-87 MG; experiment: Down regulation of H1F0 gene expression in human U87MG cells at 16 uM incubated for 4 hrs followed by bromouridine addition during last 30 mins of incubation by TRIzol-reagent based Bru-Seq analysis relative to control; format: functional, U-87MG ATCC
[8] = tested on: U-87 MG; experiment: Up regulation of CYYR1-AS1 gene expression in human U87MG cells at 16 uM incubated for 4 hrs followed by bromouridine addition during last 30 mins of incubation by TRIzol-reagent based Bru-Seq analysis relative to control; format: functional, U-87MG ATCC; how it was run: as §1
[9] = tested on: U-87 MG; experiment: Down regulation of FKBP7 gene expression in human U87MG cells at 10 uM incubated for 4 hrs followed by bromouridine addition during last 30 mins of incubation by TRIzol-reagent based Bru-Seq analysis relative to control; format: functional, U-87MG ATCC
[10] = tested on: U-87 MG; experiment: Up regulation of ADAMTS5 gene expression in human U87MG cells at 10 uM incubated for 4 hrs followed by bromouridine addition during last 30 mins of incubation by TRIzol-reagent based Bru-Seq analysis relative to control; format: functional, U-87MG ATCC; how it was run: as §1
[11] = tested on: U-87 MG; experiment: Down regulation of MAD2L1 gene expression in human U87MG cells at 10 uM incubated for 4 hrs followed by bromouridine addition during last 30 mins of incubation by TRIzol-reagent based Bru-Seq analysis relative to control; format: functional, U-87MG ATCC
How it was run: (§2)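 Nascent transcription (Bru-seq) in U87MG cells: treatment at 10 μM for 4 h, with 2 mM bromouridine added for the final 30 min. Total RNA isolated with TRIzol; Bru-labelled RNA captured using anti-BrdU antibody on magnetic beads, then sequenced. Transcript traces reported as RPKM compared with DMSO-treated cells. Single experiment.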

[12] = tested on: U-87 MG; experiment: Up regulation of NMRAL2P gene expression in human U87MG cells at 10 uM incubated for 4 hrs followed by bromouridine addition during last 30 mins of incubation by TRIzol-reagent based Bru-Seq analysis relative to control; format: functional, U-87MG ATCC; how it was run: as §2
[13] = tested on: U-87 MG; experiment: Up regulation of NR4A1 gene expression in human U87MG cells at 10 uM incubated for 4 hrs followed by bromouridine addition during last 30 mins of incubation by TRIzol-reagent based Bru-Seq analysis relative to control; format: functional, U-87MG ATCC; how it was run: as §1
[14] = tested on: U-87 MG; experiment: Up regulation of ALOXE3 gene expression in human U87MG cells at 10 uM incubated for 4 hrs followed by bromouridine addition during last 30 mins of incubation by TRIzol-reagent based Bru-Seq analysis relative to control; format: functional, U-87MG ATCC; how it was run: as §1
[15] = tested on: U-87 MG; experiment: Up regulation of GCNT3 gene expression in human U87MG cells at 10 uM incubated for 4 hrs followed by bromouridine addition during last 30 mins of incubation by TRIzol-reagent based Bru-Seq analysis relative to control; format: functional, U-87MG ATCC; how it was run: as §1
[16] = tested on: U-87 MG; experiment: Down regulation of RAD51 gene expression in human U87MG cells at 10 uM incubated for 4 hrs followed by bromouridine addition during last 30 mins of incubation by TRIzol-reagent based Bru-Seq analysis; format: functional, cell-based; conditions: U-87MG ATCC; how it was run: as §2
[17] = tested on: U-87 MG; experiment: Down regulation of BARD1 gene expression in human U87MG cells at 10 uM incubated for 4 hrs followed by bromouridine addition during last 30 mins of incubation by TRIzol-reagent based Bru-Seq analysis relative to control; format: functional, U-87MG ATCC
[18] = tested on: U-87 MG; experiment: Up regulation of CHAC1 gene expression in human U87MG cells at 10 uM incubated for 4 hrs followed by bromouridine addition during last 30 mins of incubation by TRIzol-reagent based Bru-Seq analysis relative to control; format: functional, U-87MG ATCC; how it was run: as §1
[19] = tested on: U-87 MG; experiment: Up regulation of HMOX1 gene expression in human U87MG cells at 10 uM incubated for 4 hrs followed by bromouridine addition during last 30 mins of incubation by TRIzol-reagent based Bru-Seq analysis relative to control; format: functional, U-87MG ATCC; how it was run: as §1
[20] = tested on: U-87 MG; experiment: Down regulation of MYBL1 gene expression in human U87MG cells at 10 uM incubated for 4 hrs followed by bromouridine addition during last 30 mins of incubation by TRIzol-reagent based Bru-Seq analysis relative to control; format: functional, U-87MG ATCC; how it was run: as §2
[21] = tested on: U-87 MG; experiment: Down regulation of LYPD6 gene expression in human U87MG cells at 10 uM incubated for 4 hrs followed by bromouridine addition during last 30 mins of incubation by TRIzol-reagent based Bru-Seq analysis relative to control; format: functional, U-87MG ATCC
[22] = tested on: U-87 MG; experiment: Down regulation of CHSY3 gene expression in human U87MG cells at 10 uM incubated for 4 hrs followed by bromouridine addition during last 30 mins of incubation by TRIzol-reagent based Bru-Seq analysis relative to control; format: functional, U-87MG ATCC
[23] = tested on: U-87 MG; experiment: Up regulation of HSPA4L gene expression in human U87MG cells at 10 uM incubated for 4 hrs followed by bromouridine addition during last 30 mins of incubation by TRIzol-reagent based Bru-Seq analysis relative to control; format: functional, U-87MG ATCC; how it was run: as §1
[24] = tested on: U-87 MG; experiment: Down regulation of FBXO43 gene expression in human U87MG cells at 10 uM incubated for 4 hrs followed by bromouridine addition during last 30 mins of incubation by TRIzol-reagent based Bru-Seq analysis relative to control; format: functional, U-87MG ATCC; how it was run: as §1
[25] = tested on: U-87 MG; experiment: Up regulation of BAG3 gene expression in human U87MG cells at 10 uM incubated for 4 hrs followed by bromouridine addition during last 30 mins of incubation by TRIzol-reagent based Bru-Seq analysis relative to control; format: functional, U-87MG ATCC; how it was run: as §1

COC(=O)c1cccc(/C=C/C(=O)c2cccc(O)c2)c1
fold change (FC) [1]: 3.2
fold change (FC) [2]: 5.1
fold change (FC) [3]: 2.6
fold change (FC) [4]: 10.2
fold change (FC) [5]: 3.3
fold change (FC) [6]: 2.8
fold change (FC) [7]: 2.7
fold change (FC) [8]: 4.3

CCCCCN(CCCCC)S(=O)(=O)c1ccc(C(=O)/C=C/c2cccc(C#N)c2)cc1
fold change (FC) [9]: 2.4
fold change (FC) [10]: 9.6
fold change (FC) [11]: 2.4
log2FC [12]: 2.72
fold change (FC) [13]: 18.9
fold change (FC) [14]: 17
fold change (FC) [15]: 10
Activity [16]: Active
fold change (FC) [17]: 2.3
fold change (FC) [18]: 40.9
fold change (FC) [19]: 27.6
fold change (FC) [20]: 2.6
fold change (FC) [21]: 3.1
fold change (FC) [22]: 2.6
fold change (FC) [23]: 8.6
fold change (FC) [24]: 2.7
fold change (FC) [25]: 17.1
